Publication PMC8919062 (European journal of medicinal chemistry, 2021)

Key:
Class I/IIb HDACs [1] = assay: class-distinguishing fluorogenic substrates whole-cell assay, class I/IIb, L3.6; format: cell-based; conditions: read-out: IC50 Class I/IIb HDACs, L3.6 cells
Summary of the method: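 Whole cells incubated with 200 µM Boc-Lys-Ac (class-I/IIb selective substrate) in RPMI without phenol red plus 0.1% FBS, 3 h at 37 °C. Test compound given as an 11-point curve at 5% final DMSO; 5 µM trichostatin A served as positive control and DMSO alone as negative control. Trypsin developer (2.5 mg/mL, with tween 80) added for 1 h to lyse cells and release fluorophore. Read at ex 360 / em 460 nm; IC50 by nonlinear fit.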

HDAC5 = conditions: read-out: IC50 HDAC5 non-cell-based inhibition; ref [19],[20]; cited from earlier work
HDAC9 = conditions: in words; ref [19],[20]; cited from earlier work
HDAC4 = conditions: read-out: IC50 HDAC4 non-cell-based inhibition; ref [19],[20]; cited from earlier work
Other HDACS = assay: fluorogenic assay against recombinant HDAC proteins, other HDACs; format: biochemical, human; conditions: read-out: IC50 Other HDACS
Summary of the method: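 Recombinant human HDACs screened with commercial fluorogenic enzyme assay kits, following the manufacturer protocol, at 9 dilutions of test compound. Fluorescence read on a microplate reader. IC50 from nonlinear curve fit of % HDAC activity inhibition vs compound concentration.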

[2] = system: indigenous class-IIa HDACs; conditions: read-out: IC50 binding to indigenous class-IIa HDACs; THP-1 cells; ref [19]; cited from earlier work
Class I/IIb HDACs [3] = assay: class-distinguishing fluorogenic substrates whole-cell assay, class I/IIb, HT-29; format: cell-based; conditions: read-out: IC50 Class-I/IIb, HT-29 cells, Boc-Lys-Ac substrate
Class IIa HDACs = assay: class-distinguishing fluorogenic substrates whole-cell assay, class IIa, HT-29; format: cell-based; conditions: read-out: IC50 Class-IIa, HT-29 cells, Boc-Lys-TFA substrate

IC50 (Class I/IIb HDACs [1]) | IC50 (Other HDACS) | IC50 (Class I/IIb HDACs [3]) | IC50 (Class IIa HDACs) | Molecule | IC50 (HDAC5) | IC50 HDAC9 non-cell-based inhibition (HDAC9) | IC50 (HDAC4) | IC50 [2]
> 5000 nM | > 5000 nM | – | – | CC(C)(CNC(=O)c1cccc(-c2noc(C(F)(F)F)n2)c1)c1coc(-c2ccccc2)n1 [TMP195] | > 100 nM | low nM range | > 100 nM | 300 nM
– | – | > 15000 nM | 933 ± 260 nM | N-(3-(benzylamino)-2,2-dimethyl-3-oxopropyl)-4-(5-(trifluoromethyl)-1,2,4-oxadiazol-3-yl)benzamide [Compound 10] | – | – | – | –
